Source: ChEMBL document CHEMBL1157843, “Synthesis and anticonvulsant activity of a new 6-alkoxy-[1,2,4]triazolo[4,3-b]pyridazine” (Eur J Med Chem, 2010)
The source made the active and inactive calls. The rule behind the calls is not given here.

Legend:
Mus musculus [1] = assay: Anticonvulsant in mouse assessed as protection against maximum electric stimulus-induced seizures at 100 mg/kg, ip after 4 hrs; assay type: functional, organism-based; parameters: dose 100 mg/kg
Summary of the method: (§1)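 Phase-I qualitative MES screen following NIH ADD protocol. KunMing mice (18–25 g), three per dose, test agent in polyethylene glycol-400 i.p. at 30, 100 or 300 mg/kg. Protection assessed 0.5 h and 4 h after dosing; scored as animals protected/animals tested.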

Mus musculus [2] = assay: Neurotoxicity against mouse at 100 mg/kg, ip after 0.5 hrs by rotarod ataxia test; assay type: toxicity, organism-based; parameters: dose 100 mg/kg, route intraperitoneal; details: in vivo
Summary of the method: (§2)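 Phase-I rotarod ataxia screen per NIH ADD protocol. KunMing mice (18–25 g), three per dose, test agent in polyethylene glycol-400 i.p. at 30, 100 or 300 mg/kg. Neurological deficit read 30 min and 4 h after dosing; scored as animals showing toxicity/animals tested.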

Mus musculus [3] = assay: Neurotoxicity against mouse at 100 mg/kg, ip after 4 hrs by rotarod ataxia test; assay type: toxicity, organism-based; parameters: dose 100 mg/kg, route intraperitoneal; details: in vivo; summary of the method: as §2
Mus musculus [4] = assay: Anticonvulsant in ip dosed mouse assessed as protection against maximum electric stimulus-induced seizures; assay type: functional
Summary of the method: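 Phase-II quantitation in KunMing mice (18–25 g), vehicle polyethylene glycol-400. Groups of 10 received a range of i.p. doses until at least three points fell within 10–90% MES protection or minimal rotarod neurotoxicity. ED50, TD50 and 95% confidence intervals computed from regression by an NINDS program. PI = TD50/ED50.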

Mus musculus [5] = assay: Anticonvulsant in mouse assessed as protection against maximum electric stimulus-induced seizures at 30 mg/kg, ip after 4 hrs; assay type: functional, organism-based; parameters: dose 30 mg/kg; summary of the method: as §1
Mus musculus [6] = assay: Neurotoxicity against mouse at 30 mg/kg, ip after 0.5 hrs by rotarod ataxia test; assay type: toxicity, organism-based; parameters: dose 30 mg/kg, route intraperitoneal; details: in vivo; summary of the method: as §2
Mus musculus [7] = assay: Neurotoxicity against mouse at 30 mg/kg, ip after 4 hrs by rotarod ataxia test; assay type: toxicity, organism-based; parameters: dose 30 mg/kg, route intraperitoneal; details: in vivo; summary of the method: as §2
[8] = Neurotoxicity against ip dosed mouse by rotarod ataxia test; assay type: toxicity, organism-based; details: in vivo
Mus musculus [9] = assay: Protective index, ratio of TD50 for ip dosed mouse to ED50 for maximum electric stimulus-induced seizure in ip dosed mouse; assay type: functional
Mus musculus [10] = assay: Anticonvulsant in mouse assessed as protection against maximum electric stimulus-induced seizures at 100 mg/kg, ip after 0.5 hrs; assay type: functional, organism-based; parameters: dose 100 mg/kg; summary of the method: as §1
Mus musculus [11] = assay: Anticonvulsant in mouse assessed as protection against maximum electric stimulus-induced seizures at 30 mg/kg, ip after 0.5 hrs; assay type: functional, organism-based; parameters: dose 30 mg/kg; summary of the method: as §1
Mus musculus [12] = species on record: Mus musculus; assay: Sedative-hypnotic activity in mouse assessed as reduction in righting reflex; assay type: organism-based; details: in vivo
Summary of the method: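 Phase-III work in KunMing mice: behaviour observed at intervals up to 24 h after i.p. TD50, 2TD50 and 4TD50 doses. […] Ratio taken as HD50 divided by i.p. MES ED50.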

Mus musculus [13] = species on record: Mus musculus; assay: Ratio of HD50 for hypnotic activity to EC50 for inhibition of maximum electric stimulus-induced seizure in mouse; assay type: functional
Mus musculus [14] = assay: Anticonvulsant activity in mouse assessed as inhibition of PTZ-induced clonic seizure at 50 mg/kg, ip administered 30 mins prior to PTZ challenge measured after 0.5 hrs; assay type: functional; details: route intraperitoneal
Summary of the method: (§3)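 KunMing mice, 18–25 g, groups of 10; test agent in polyethylene glycol-400 given i.p. 30 min before convulsant. PTZ 85 mg/kg s.c., 3-MP 40 mg/kg s.c., isoniazid 250 mg/kg i.p.; doses chosen to induce seizures in at least 97% of animals. Individual cages, 30 min observation; clonic seizures, tonic seizures and lethality recorded.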

Mus musculus [15] = assay: Anticonvulsant activity in mouse assessed as inhibition of PTZ-induced tonic seizure at 50 mg/kg, ip administered 30 mins prior to PTZ challenge measured after 0.5 hrs; assay type: functional; details: route intraperitoneal; summary of the method: as §3
Mus musculus [16] = assay: Anticonvulsant activity in mouse assessed as reduction of PTZ-induced lethality at 50 mg/kg, ip administered 30 mins prior to PTZ challenge measured after 0.5 hrs; assay type: functional; parameters: scale not given: the % may be the effect or the level left; details: route intraperitoneal
Mus musculus [17] = assay: Anticonvulsant activity in mouse assessed as inhibition of isoniazid-induced clonic seizure at 50 mg/kg, ip administered 30 mins prior to isoniazid challenge measured after 0.5 hrs; assay type: functional; details: route intraperitoneal; summary of the method: as §3
Mus musculus [18] = assay: Anticonvulsant activity in mouse assessed as inhibition of isoniazid-induced tonic seizure at 50 mg/kg, ip administered 30 mins prior to isoniazid challenge measured after 0.5 hrs; assay type: functional; details: route intraperitoneal; summary of the method: as §3
Mus musculus [19] = assay: Anticonvulsant activity in mouse assessed as reduction of isoniazid-induced lethality at 50 mg/kg, ip administered 30 mins prior to isoniazid challenge measured after 0.5 hrs; assay type: functional; parameters: scale not given: the % may be the effect or the level left; details: route intraperitoneal
Mus musculus [20] = assay: Anticonvulsant activity in mouse assessed as inhibition of 3-mercaptopropionic acid-induced clonic seizure at 50 mg/kg, ip administered 30 mins prior to 3-mercaptopropionic acid challenge measured after 0.5 hrs; assay type: functional; details: route intraperitoneal; summary of the method: as §3
Mus musculus [21] = assay: Anticonvulsant activity in mouse assessed as inhibition of 3-mercaptopropionic acid-induced tonic seizure at 50 mg/kg, ip administered 30 mins prior to 3-mercaptopropionic acid challenge measured after 0.5 hrs; assay type: functional; details: route intraperitoneal; summary of the method: as §3
Mus musculus [22] = assay: Anticonvulsant activity in mouse assessed as reduction of 3-mercaptopropionic acid-induced lethality at 50 mg/kg, ip administered 30 mins prior to 3-mercaptopropionic acid challenge measured after 0.5 hrs; assay type: functional; parameters: scale not given: the % may be the effect or the level left; details: route intraperitoneal
Mus musculus [23] = assay: Anticonvulsant activity in mouse assessed as inhibition of thiosemicarbazide-induced clonic seizure at 50 mg/kg, ip administered 30 mins prior to thiosemicarbazide challenge measured after 2.5 hrs; assay type: functional; details: route intraperitoneal
Summary of the method: (§4)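 KunMing mice (18–25 g), groups of 10, pretreated i.p. with test agent in polyethylene glycol-400 30 min before thiosemicarbazide 50 mg/kg i.p. Animals kept in individual cages and watched for 2 h 30 min, noting clonic seizures, tonic seizures and lethality.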

Mus musculus [24] = assay: Anticonvulsant activity in mouse assessed as inhibition of thiosemicarbazide-induced tonic seizure at 50 mg/kg, ip administered 30 mins prior to thiosemicarbazide challenge measured after 2.5 hrs; assay type: functional; details: route intraperitoneal; summary of the method: as §4
Mus musculus [25] = assay: Anticonvulsant activity in mouse assessed as reduction of thiosemicarbazide-induced lethality at 50 mg/kg, ip administered 30 mins prior to thiosemicarbazide challenge measured after 2.5 hrs; assay type: functional; parameters: scale not given: the % may be the effect or the level left; details: route intraperitoneal
Mus musculus [26] = assay: Anticonvulsant in po dosed mouse assessed as protection against maximum electric stimulus-induced seizures; assay type: functional
Summary of the method: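 Oral version of the phase-II protocol in KunMing mice (18–25 g). Groups of 10 dosed p.o. over a range giving at least three points between 10–90% MES protection or rotarod minimal neurotoxicity. Testing at 2 h time to peak effect. ED50 and TD50 with 95% confidence intervals from regression. PI = TD50/ED50.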

Mus musculus [27] = assay: Protective index, ratio of TD50 for po dosed mouse to ED50 for maximum electric stimulus-induced seizure in po dosed mouse; assay type: functional
[28] = Neurotoxicity against po dosed mouse by rotarod ataxia test; assay type: toxicity, organism-based; details: in vivo

CCCCOc1ccc2nncn2n1
Activity (Mus musculus [1]): inactive
Activity (Mus musculus [2]): Toxic
Activity (Mus musculus [3]): Non-toxic
ED50 (Mus musculus [4]): > 100 mg/kg

CCCCCCOc1ccc2nncn2n1
Activity (Mus musculus [5]): inactive
Activity (Mus musculus [6]): Toxic
Activity (Mus musculus [7]): Non-toxic
ED50 (Mus musculus [4]): 32.9 mg/kg
TD50 [8]: 60.8 mg/kg
PI (Mus musculus [9]): 1.8

Clc1ccccc1Oc1ccc2nncn2n1
Activity (Mus musculus [10]): Active
Activity (Mus musculus [1]): inactive
Activity (Mus musculus [2]): Non-toxic
Activity (Mus musculus [3]): Non-toxic
ED50 (Mus musculus [4]): 47.3 mg/kg
TD50 [8]: 190 mg/kg
PI (Mus musculus [9]): 4

COc1ccccc1Oc1ccc2nncn2n1
Activity (Mus musculus [1]): inactive
Activity (Mus musculus [2]): Non-toxic
Activity (Mus musculus [3]): Non-toxic
ED50 (Mus musculus [4]): > 100 mg/kg

Cc1ccc(Oc2ccc3nncn3n2)cc1
Activity (Mus musculus [1]): inactive
Activity (Mus musculus [2]): Non-toxic
Activity (Mus musculus [3]): Non-toxic
ED50 (Mus musculus [4]): > 100 mg/kg

CCC1(c2ccccc2)C(=O)NC(=O)NC1=O [PHENOBARBITAL]
ED50 (Mus musculus [4]): 21.8 mg/kg

Clc1ccc(Oc2ccc3nncn3n2)c(Cl)c1
Activity (Mus musculus [11]): Active
Activity (Mus musculus [6]): Non-toxic
Activity (Mus musculus [7]): Non-toxic
ED50 (Mus musculus [4]): 17.3 mg/kg
TD50 [8]: 380 mg/kg
PI (Mus musculus [9]): 22
HD50 (Mus musculus [12]): 746.6 mg/kg
Ratio (Mus musculus [13]): 43.2
inhibition in vivo at 50 mg/kg (Mus musculus [14]): 100%
inhibition in vivo at 50 mg/kg (Mus musculus [15]): 10%
Activity (Mus musculus [16]): 0%
inhibition in vivo at 50 mg/kg (Mus musculus [17]): 90%
inhibition in vivo at 50 mg/kg (Mus musculus [18]): 0%
Activity (Mus musculus [19]): 0%
inhibition in vivo at 50 mg/kg (Mus musculus [20]): 80%
inhibition in vivo at 50 mg/kg (Mus musculus [21]): 0%
Activity (Mus musculus [22]): 40%
inhibition in vivo at 50 mg/kg (Mus musculus [23]): 90%
inhibition in vivo at 50 mg/kg (Mus musculus [24]): 0%
Activity (Mus musculus [25]): 40%
ED50 (Mus musculus [26]): 45.6 mg/kg
PI (Mus musculus [27]): 12
TD50 [28]: 546 mg/kg

Fc1ccc(Oc2ccc3nncn3n2)cc1
Activity (Mus musculus [5]): inactive
Activity (Mus musculus [6]): Non-toxic
Activity (Mus musculus [7]): Non-toxic
ED50 (Mus musculus [4]): 38 mg/kg
TD50 [8]: 317 mg/kg
PI (Mus musculus [9]): 8.3

Clc1ccc(Oc2ccc3nncn3n2)cc1
Activity (Mus musculus [6]): Non-toxic
Activity (Mus musculus [7]): Non-toxic
ED50 (Mus musculus [4]): 36.7 mg/kg
TD50 [8]: 394 mg/kg
PI (Mus musculus [9]): 10.7

Cc1ccccc1Oc1ccc2nncn2n1
Activity (Mus musculus [10]): Active
Activity (Mus musculus [1]): inactive
Activity (Mus musculus [2]): Non-toxic
Activity (Mus musculus [3]): Non-toxic
ED50 (Mus musculus [4]): 54.8 mg/kg
TD50 [8]: 220 mg/kg
PI (Mus musculus [9]): 4.01

CCCCCCCCCCOc1ccc2nncn2n1
Activity (Mus musculus [1]): inactive
Activity (Mus musculus [2]): Toxic
Activity (Mus musculus [3]): Non-toxic
ED50 (Mus musculus [4]): > 100 mg/kg
